Measurements pooled from the literature.
Lines come from different studies, so protocols differ.
Cell line: MOLM-13
Read-out: cell growth or viability

SMILES | technique | tested at | time | measurement | result
CN(C)CCNC(=O)c1ccc(-c2nc3ccc4[nH]ncc4c3c3c2CCCCC3)c(F)c1 | – | – | 72 h | GI50 | 51 nM
c1ccc(Oc2ccc(Nc3ccc4ncc(OCC5CCNCC5)nc4c3)cc2)cc1 | XTT | – | 7 days | EC50 | 1400 nM
NCC(=O)Nc1ccccc1/N=c1\cc(-c2ccc3c(c2)OCO3)oc2ccccc12 | CCK-8 | 1 µM | – | inhibition | 1.52%
Fc1ccc(Oc2ccc(Nc3ccc4ncc(OCC5CCNCC5)nc4c3)cc2)cc1 | XTT | – | 7 days | EC50 | 1600 nM
CN(C)CCNC(=O)c1ccc(-c2nc3ccc4[nH]ncc4c3c3c2CCCCC3)cc1 | – | – | 72 h | GI50 | 84 nM
CC(C)(C)[C@H](N)C(=O)Nc1ccccc1/N=c1\cc(-c2ccc3c(c2)OCCO3)oc2cc(F)ccc12 | CCK-8 | 1 µM | – | inhibition | 6.65%
c1cc(-c2cc3ncc(OCC4CCNCC4)nc3cc2-c2cccc(N3CCCCC3)c2)cc(N2CCCCC2)c1 | XTT | – | 7 days | EC50 | 1400 nM
Cc1cc2c(C(N)=O)cccc2n1-c1nc2c(c(NCc3ccccc3)n1)CCCN2 | – | – | 72 h | IC50 | 800 nM
CCNc1nc2ccc(-c3c/c(=N\c4ccccc4NC(=O)CCN)c4ccccc4o3)cc2o1 | CCK-8 | 1 µM | – | inhibition | 12.2%
Cc1n[nH]c2ccc3nc(-c4ccc(C(=O)NCCN(C)C)cc4)c4c(c3c12)CCCCC4 | – | – | 72 h | GI50 | 187 nM
c1ccc(COc2ccc(Nc3ccc4ncc(OCC5CCNCC5)nc4c3)cc2)cc1 | XTT | – | 7 days | EC50 | 840 nM
CN(C)CCNC(=O)c1ccc(-c2nc3ccc4[nH]ncc4c3c3c2CCCC3)cc1 | – | – | 72 h | GI50 | 100 nM
NCCCC(=O)Nc1ccccc1/N=c1\cc(-c2ccc3c(c2)OCO3)oc2ccccc12 | CCK-8 | 1 µM | – | inhibition | 0.08%
Cc1n[nH]c2ccc3nc(-c4ccc(C(=O)NCCN(C)C)cc4F)c4c(c3c12)CCCCC4 | – | – | 72 h | GI50 | 150 nM
COc1ccc2/c(=N/c3ccccc3NC(=O)N3CCOCC3)cc(-c3ccc4c(c3)OCCO4)oc2c1 | CCK-8 | 1 µM | – | inhibition | 3.11%
